ZTA counter: blocks Epstein-Barr virus ZTA, an EBNA-1 counter-screen | ZTA-DNA binding, fluorescence polarization | 320,000 compounds, 0.15% hits | inhibition, % at 11 µM; in the data active = inhibition above about 33%
Target sequence (P03206 whole entry, looked up): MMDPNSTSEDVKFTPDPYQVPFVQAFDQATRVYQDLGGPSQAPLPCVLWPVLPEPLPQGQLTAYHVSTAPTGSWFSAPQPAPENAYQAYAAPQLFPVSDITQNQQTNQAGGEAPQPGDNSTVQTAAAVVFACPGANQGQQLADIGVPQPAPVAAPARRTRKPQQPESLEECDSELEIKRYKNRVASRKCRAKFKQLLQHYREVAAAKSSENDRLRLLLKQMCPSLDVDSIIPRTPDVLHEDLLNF
HCV NS3 hel inh: inhibitors of HCV NS3 helicase, primary screen, biochemical, Cy5 molecular beacon fluorescence | Hepatitis C virus NS3 helicase | NS3 helicase DNA unwinding | inhibition, % at 10.9 µM | 290,000 compounds, 0.56% hits;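 active = inhibition above the mean of all tested compounds plus 3 SD, set per campaign, cut at about 35% in these data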
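System: NS3 helicase fragment of HCV / Schedule: 1 h at 25 °C / Control set: DMSO alone as 0% and 110 µM thioflavine S as 100% / Reagent: Cy5/quencher beacon DNA duplex and ATP to start / Technique: Cy5 fluorescence / Replication: singlicate / Evaluation: % inhibition of end-to-start signal ratio versus controls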
DNA FID counter: compounds displacing fluorescent DNA intercalator, primary screen, artefact control for HCV NS3 helicase inhibitor project, biochemical, FID fluorescence. DNA fluorescent intercalator displacement. 290,000 compounds, 0.17% hits. inhibition, % at 7.9 µM. AID 1845, 2009; in the data active = inhibition above about 37%;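 note: higher means more ethidium bromide displaced from hairpin DNA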
GPR7 antag: GPR7 receptor antagonists, primary screen, cell-based, fluorescence, single concentration; GPR7-expressing cells, fluorescence antagonist assay; inhibition, % at 4.4 µM; 290,000 compounds, 1.1% hits; AID 1861, 2009; in the data active = inhibition above about 16%, passing the limit was not always enough;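 note: cells stimulated with the agonist NPW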
Target sequence (P48145 whole entry, looked up): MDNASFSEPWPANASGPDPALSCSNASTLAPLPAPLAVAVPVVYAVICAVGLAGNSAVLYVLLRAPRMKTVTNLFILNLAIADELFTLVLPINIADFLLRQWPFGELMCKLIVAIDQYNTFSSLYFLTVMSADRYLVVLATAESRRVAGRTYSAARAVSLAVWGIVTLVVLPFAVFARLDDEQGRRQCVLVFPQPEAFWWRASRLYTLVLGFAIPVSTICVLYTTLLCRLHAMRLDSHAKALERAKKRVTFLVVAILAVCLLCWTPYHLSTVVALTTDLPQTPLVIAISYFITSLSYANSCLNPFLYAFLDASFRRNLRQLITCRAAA
EBNA-1 inh: EBNA-1 DNA-binding inhibitors, primary screen, biochemical, fluorescence polarization | 300,000 compounds, 0.34% hits | AID 1950, 2009 | inhibition, % at 14.8 µM; in the data active = inhibition above about 28%
GPR7 antag conf: GPR7 receptor antagonists, confirmation, cell-based, fluorescence, single concentration. AID 1952, 2009. 2,400 compounds, 52% hits. inhibition, % at 4.4 µM. GPR7-expressing cells, calcium fluorescence antagonist mode. shares compounds with GPR7 antag; in the data active = inhibition above about 24%;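 note: stimulated with the GPR7 agonist NPW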
MCHR1 antagonist: MCHR1 antagonists in cells, counter-screen for GPR7 antagonist project, cell-based, fluorescence, human; shares compounds with GPR7 antag; MCHR1-expressing cells, fluorescence antagonist assay; inhibition, % at 4.4 µM; 2,400 compounds, 62% hits; in the data active = inhibition above about 22%
Of the large screens only hits and unclear results are named; the others gave an inactive call (follow-up assays come after a bar, where shown). Only some compounds are listed: those with a hit (about 2% of all), similar ones and a draw of the others.

COc1ccc(N/C(N)=N/c2nc(CSc3nnc(C)s3)cc(=O)[nH]2)cc1	none
CN(C)CCN(C(=O)/C=C/c1cccs1)c1nc2ccc(Br)cc2s1	GPR7 antag 25 | GPR7 antag conf 59 | MCHR1 antagonist 68
Cn1cc(C(c2ccccn2)c2cn(C)c3ccccc23)c2ccccc21	GPR7 antag 26 | GPR7 antag conf 41 | MCHR1 antagonist 45
O=C(Nc1nnc(-c2ccco2)s1)C1CCCCC1	none
CCc1ccc(NC(=O)[C@H](Cc2ccccc2)NC(=O)C2CCN(C(=O)[C@@H](N)CC(C)C)CC2)cc1	none
Cc1ccccc1CC1(CO)CCCN(C(=O)c2cccc(Cl)c2)C1 (stereo unspecified)	none
CN(C)CCCNS(=O)(=O)c1ccc(NC2CCCCCC2)c([N+](=O)[O-])c1	GPR7 antag 23 | GPR7 antag conf 48 | MCHR1 antagonist 51
O=C(O)CSc1nc2ccccc2[nH]1	GPR7 antag 27 | GPR7 antag conf inactive | MCHR1 antagonist inactive
COc1ccc(OC)c(NC(=O)CN2C(=O)NC(C)(c3ccc4c(c3)OCCO4)C2=O)c1 (stereo unspecified)	none (no result: HCV NS3 hel inh, DNA FID counter, GPR7 antag, EBNA-1 inh)
O=[N+]([O-])c1cccc(-c2nc3ccccc3s/c2=N/O)c1	none | GPR7 antag conf 45.1 | MCHR1 antagonist 40.5
CC(C)CNC(=O)C1Nc2ccccc2C2C=CCC12 (stereo unspecified)	none (no result: HCV NS3 hel inh, DNA FID counter, GPR7 antag)
CC1=CC(C)(C)N(C(=O)CCl)c2cc(C)ccc21	none
COC(=O)c1ccc(-n2nnnc2SCc2ccccc2OC)cc1	GPR7 antag 38 | GPR7 antag conf 37 | MCHR1 antagonist 61
Cc1ccc(C)c(NC(=O)CSc2ccc(-c3cccs3)nn2)c1	none
O=C1/C(=C/c2ccco2)CCc2ccccc21	none
Cc1cccc(C(=O)NC(=S)NNC(=O)c2ccc(Cl)cc2)c1	GPR7 antag 32 | GPR7 antag conf 58 | MCHR1 antagonist 50
CC(=O)Nc1ccc(NC(=O)CSc2ccc(-c3ccco3)nn2)cc1	none
COc1ccc(NC(=O)C(C)Oc2ccc(/C(C)=N\O)cc2)cc1 (stereo unspecified)	GPR7 antag 41.9 | GPR7 antag conf 43.4 | MCHR1 antagonist 34.1
COc1ccccc1-c1cc(-c2ccc(O)cc2)nc(N)c1C#N	GPR7 antag 36.6 | GPR7 antag conf inactive | MCHR1 antagonist inactive
CCOC(=O)c1csc(NC(=O)CN2CCCCC2)n1	none
O=C(OCc1ccc(O)cc1)c1c(-c2ccsc2)oc2ccc(N3CCOCC3)cc12	none
CC(C)(C)c1cc(CP(=O)(c2ccccc2)c2ccccc2)cc(C(C)(C)C)c1O	GPR7 antag 35 | GPR7 antag conf 30 | MCHR1 antagonist 42
CC(=O)Nc1ccc(C(=O)OCC(=O)NCc2cccs2)cc1	none (no result: HCV NS3 hel inh, DNA FID counter, GPR7 antag, EBNA-1 inh)
COc1ccc(NC(=O)CN(C)C(=O)Cn2c(=O)oc3ccccc32)cc1	none (no result: HCV NS3 hel inh, DNA FID counter, GPR7 antag)
COc1ccccc1N1CCN(C(=O)/C=C/c2ccc(C)cc2)CC1	none
CC1CCC(C(C)C)C(OCC(O)CN2CCCC(C)C2)C1 (stereo unspecified)	GPR7 antag 31.8 | GPR7 antag conf 38.6 | MCHR1 antagonist 25.4
Cc1nonc1OCCNCCNc1ccc([N+](=O)[O-])cc1Cl	GPR7 antag 25 | GPR7 antag conf inactive | MCHR1 antagonist inactive
O=C(c1ccc(Cl)c(Cl)c1)N(Cc1ccco1)c1ccc(O)cc1	GPR7 antag 29 | GPR7 antag conf inactive | MCHR1 antagonist inactive
COc1cc(F)ccc1S(=O)(=O)N1CCN(Cc2ccccc2)CC1	none
O=C1/C(=C\c2ccco2)SC(=S)N1c1ccc(O)cc1	none
CCCOc1ccc(C(=O)NNC(=S)NC(=O)c2cccs2)cc1	GPR7 antag 52 | GPR7 antag conf 42 | MCHR1 antagonist 37
C=CCN(CC=C)S(=O)(=O)c1ccc(NC(=S)NC(=O)Cc2ccc(OC)cc2)cc1	GPR7 antag 34.3 | GPR7 antag conf 50.2 | MCHR1 antagonist 64.8
Cc1cccc(NC(=S)Nc2cccc3ccccc23)c1	none
COc1cc(CNC(C)(C)CO)cc(Br)c1OCc1ccc(Cl)cc1Cl	GPR7 antag 29 | GPR7 antag conf 57 | MCHR1 antagonist 57
CCCc1ccc(C(C)NC(=S)NCc2ccc(F)cc2)cc1 (stereo unspecified)	GPR7 antag 59 | GPR7 antag conf 79 | MCHR1 antagonist 93
CC(=O)OCCNc1cc(Sc2nc3ccccc3[nH]2)c2nonc2c1[N+](=O)[O-]	GPR7 antag 33 | GPR7 antag conf 60 | MCHR1 antagonist 101
CN(C)CCCCOc1ccc(Br)cc1Cl	GPR7 antag 29 | GPR7 antag conf inactive | MCHR1 antagonist inactive
O=C(c1cc(Cl)nc2ccccc12)N1CCN(S(=O)(=O)c2cccc(C(F)(F)F)c2)CC1	none (no result: HCV NS3 hel inh, DNA FID counter, GPR7 antag)
COc1ccc(CN(C)C(=O)c2ccc3c(=O)n4c(nc3c2)CCC4)c(OC)c1	none (no result: HCV NS3 hel inh, DNA FID counter, GPR7 antag)
CCOc1ccc(NC(=O)CC2C(=O)N(c3ccc(OC)cc3)C(=O)N2Cc2ccc(OC)cc2)cc1 (stereo unspecified)	none
Cc1ccc(N2C(=O)C3CCC(C)(C2=O)C3(C)C)cc1 (stereo unspecified)	none
Cc1cccc(N2C(=O)c3cccc4c(N(C)CCO)ccc(c34)C2=O)c1	GPR7 antag 25 | GPR7 antag conf 34 | MCHR1 antagonist 53
COc1ccc(CC(=O)NC(=S)Nc2ccc(S(N)(=O)=O)cc2)cc1	none
O=C(COC(=O)c1ccccn1)NCc1ccccc1Cl	GPR7 antag 24 | GPR7 antag conf inactive | MCHR1 antagonist inactive
CCC(C)Sc1nc2c(c(=O)[nH]1)C(c1cccs1)C1=C(CCCC1=O)N2 (stereo unspecified)	GPR7 antag 32 | GPR7 antag conf 25 | MCHR1 antagonist 30
COc1ccccc1-n1c(SCC(=O)NC2CCCCC2)nc2c(c1=O)SCC2	GPR7 antag 29 | GPR7 antag conf inactive | MCHR1 antagonist inactive
O=C(N/N=C/c1cc(Cl)ccc1O)c1ccc(Br)cc1	none
CCCCCn1c2c(c(=N)c3ccccc31)CCC2	none
